In ChEMBL document CHEMBL1138024, “Aryl urea analogs with broad-spectrum antibacterial activity” (Bioorg Med Chem Lett, 2004):
Converted amounts (≈) assume the structure as drawn.

Key:
Assay type in all cases: functional
Staphylococcus aureus [1] = test: In vitro antibacterial activity against Staphylococcus aureus; value ranges from 6-12 uM
Staphylococcus aureus [2] = test: In vitro antibacterial activity against Staphylococcus aureus; value ranges from 3-6 uM
Staphylococcus aureus [3] = test: In vitro antibacterial activity against Staphylococcus aureus; value ranges from 12-25 uM
Escherichia coli [4] = test: Minimum inhibitory concentration against Escherichia coli ATCC 25922
Streptococcus pyogenes [5] = test: Minimum inhibitory concentration against Streptococcus pyogenes ATCC 49399; value ranges from 1.5-3 uM
Enterococcus faecalis = test: Minimum inhibitory concentration against Enterococcus faecalis ATCC 29212; value ranges from 3-6 uM
Klebsiella pneumoniae [6] = test: Minimum inhibitory concentration against Klebsiella pneumoniae ATCC 13383
Staphylococcus aureus [7] = test: Minimum inhibitory concentration against Staphylococcus aureus ATCC 13709 (+4% BSA); value ranges from 3-6 uM
Enterococcus faecium = test: Minimum inhibitory concentration against Enterococcus faecium ATCC 6569
Pseudomonas aeruginosa = test: Minimum inhibitory concentration against Pseudomonas aeruginosa ATCC 25416
Staphylococcus aureus [8] = test: Minimum inhibitory concentration against Staphylococcus aureus ATCC 13709; value ranges from 3-6 uM
Proteus vulgaris = test: Minimum inhibitory concentration against Proteus vulgaris ATCC 8427; value ranges from 12-25 uM
Staphylococcus aureus [9] = test: In vitro antibacterial activity against Staphylococcus aureus; value ranges from 50-100 uM
Staphylococcus aureus [10] = test: In vitro antibacterial activity against Staphylococcus aureus; value ranges from 25-50 uM
Staphylococcus aureus [11] = test: In vitro antibacterial activity against Staphylococcus aureus
Streptococcus pyogenes [12] = test: Minimum inhibitory concentration against Streptococcus pyogenes ATCC 49399; value ranges from 3-6 uM
Escherichia coli [13] = test: Minimum inhibitory concentration against Escherichia coli ATCC 25922; value ranges from 6-12 uM
Huh-7 = test: Cytotoxic concentration against Huh7 cells at 48 hours in MTT assay; value ranges from 12.5-25 uM; details: Homo sapiens, Huh-7, 48 h
Klebsiella pneumoniae [14] = test: Minimum inhibitory concentration against Klebsiella pneumoniae ATCC 13383; value ranges from 6-12 uM
Staphylococcus aureus [15] = test: Minimum inhibitory concentration against Staphylococcus aureus ATCC 13709 (+4% BSA); value ranges from 12-25 uM
Method in brief: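 Same microdilution MIC against S. aureus ATCC 13709, but with 4% bovine serum albumin in the wells. Compound in 0.5% DMSO in water, inoculum about 10³–10⁴ CFU/well, duplicates. Growth was read as A595 after 20–24 h at 37°C against a compound-free control. MIC is reported as the range between full inhibition and viable growth.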

Compound S=C(NCCCNCc1cc(Br)cc(Br)c1)Nc1cccc(Cl)c1 has an MIC (Staphylococcus aureus [1]) of 12 µM (≈ 5.9 µg/mL).

Work on COc1ccc(-c2ccc(CNCCCNC(=O)Nc3ccc(C(F)(F)F)cc3)cc2)cc1 yielded an MIC (Staphylococcus aureus [2]) of 6 µM (≈ 2.74 µg/mL).

FC(F)(F)c1cccc(N/C(S)=N/CCCNCc2cc(Br)cc(Br)c2)c1 showed an MIC (Staphylococcus aureus [1]) of 12 µM (≈ 6.3 µg/mL).

For O=[N+]([O-])c1ccc(N/C(S)=N/CCCNCc2cc(Br)cc(Br)c2)cc1, the MIC (Staphylococcus aureus [3]) was 25 µM (≈ 12.6 µg/mL).

CC(=O)NCC1CN(c2ccc(N3CCOCC3)c(F)c2)C(=O)O1 (single isomer, unassigned) [LINEZOLID] was tested, and the MIC (Escherichia coli [4]) was over 100 µM, the MIC (Streptococcus pyogenes [5]) was 3 µM (≈ 1.01 µg/mL) and the MIC (Enterococcus faecalis) was 6 µM (≈ 2.02 µg/mL). It also gave an MIC (Klebsiella pneumoniae [6]) of over 100 µM, an MIC (Staphylococcus aureus [7]) of 6 µM (≈ 2.02 µg/mL) and an MIC (Enterococcus faecium) of over 100 µM. It also gave an MIC (Pseudomonas aeruginosa) of over 100 µM, an MIC (Staphylococcus aureus [8]) of 6 µM (≈ 2.02 µg/mL) and an MIC (Proteus vulgaris) of 25 µM (≈ 8.43 µg/mL). For the same compound, the MIC (Staphylococcus aureus [2]) was 6 µM (≈ 2.02 µg/mL).

In the case of O=C(NCCCNCc1cc(Br)cc(Br)c1)Nc1ccc(OC(F)(F)F)cc1, the MIC (Staphylococcus aureus [1]) is reported as 12 µM (≈ 6.3 µg/mL).

O=C(NCCCNCc1ccc(Cl)c(Cl)c1)Nc1ccc(C(F)(F)F)cc1 was tested, and the MIC (Staphylococcus aureus [2]) was 6 µM (≈ 2.52 µg/mL).

With S=C(NCCCNCc1cc(Br)cc(Br)c1)Nc1ccc(Cl)cc1 the MIC (Staphylococcus aureus [1]) was 12 µM (≈ 5.9 µg/mL).

With O=C(NCCCNCc1cc(C(F)(F)F)cc(C(F)(F)F)c1)Nc1ccc(C(F)(F)F)cc1 the MIC (Staphylococcus aureus [9]) was 100 µM (≈ 48.7 µg/mL).

Compound Fc1ccccc1/N=C(\S)NCCCNCc1cc(Br)cc(Br)c1 has an MIC (Staphylococcus aureus [10]) of 50 µM (≈ 23.8 µg/mL).

In the case of S=C(NCCCNCc1cc(Br)cc(Br)c1)Nc1ccc(Cl)c(Cl)c1, the MIC (Staphylococcus aureus [2]) is reported as 6 µM (≈ 3.16 µg/mL).

For N#Cc1ccc(NC(=S)NCCCNCc2cc(Br)cc(Br)c2)cc1, the MIC (Staphylococcus aureus [10]) was 50 µM (≈ 24.1 µg/mL).

O=C(NCCCNCc1cc(F)cc(F)c1)Nc1ccc(C(F)(F)F)cc1 was tested, and the MIC (Staphylococcus aureus [9]) was 100 µM (≈ 38.7 µg/mL).

Work on S=C(NCCCNCc1cc(Br)cc(Br)c1)Nc1ccc(I)cc1 yielded an MIC (Staphylococcus aureus [3]) of 25 µM (≈ 14.6 µg/mL).

For CCOc1ccc(Br)cc1CNCCCNC(=O)Nc1ccc(C(F)(F)F)cc1, the MIC (Staphylococcus aureus [1]) was 12 µM (≈ 5.69 µg/mL).

Compound Fc1ccc(N/C(S)=N/CCCNCc2cc(Br)cc(Br)c2)cc1 has an MIC (Staphylococcus aureus [3]) of 25 µM (≈ 11.9 µg/mL).

CC(=O)Nc1ccc(CNCCCNC(=O)Nc2ccc(C(F)(F)F)cc2)cc1 showed an MIC (Staphylococcus aureus [11]) of over 100 µM.

O=C(NCCCNCc1cc(Cl)cc(Cl)c1)Nc1ccc(C(F)(F)F)cc1 gave an MIC (Staphylococcus aureus [1]) of 12 µM (≈ 5.04 µg/mL).

For COc1ccccc1-c1ccc(CNCCCNC(=O)Nc2ccc(C(F)(F)F)cc2)cc1, the MIC (Staphylococcus aureus [1]) was 12 µM (≈ 5.49 µg/mL).

O=C(NCCCNCc1ccccc1)Nc1ccc(C(F)(F)F)cc1 gave an MIC (Staphylococcus aureus [9]) of 100 µM (≈ 35.1 µg/mL).

O=C(NCCCNCc1ccc(Oc2ccccc2)cc1)Nc1ccc(C(F)(F)F)cc1 was tested, and the MIC (Enterococcus faecalis) was 6 µM (≈ 2.66 µg/mL), the MIC (Streptococcus pyogenes [12]) was 6 µM (≈ 2.66 µg/mL) and the MIC (Escherichia coli [13]) was 12 µM (≈ 5.32 µg/mL). For the same compound, the CC50 (Huh-7) was 25 µM, the MIC (Klebsiella pneumoniae [14]) was 12 µM (≈ 5.32 µg/mL) and the MIC (Enterococcus faecium) was over 100 µM. It also gave an MIC (Pseudomonas aeruginosa) of over 100 µM, an MIC (Staphylococcus aureus [8]) of 6 µM (≈ 2.66 µg/mL) and an MIC (Proteus vulgaris) of 25 µM (≈ 11.1 µg/mL). The MIC (Staphylococcus aureus [2]) was 6 µM (≈ 2.66 µg/mL) and the MIC (Staphylococcus aureus [15]) was 25 µM (≈ 11.1 µg/mL).

For CN(CCCNC(=O)Nc1ccc(C(F)(F)F)cc1)Cc1cc(Br)cc(Br)c1, the MIC (Staphylococcus aureus [11]) was over 100 µM.

In the case of S=C(NCCCNCc1cc(Br)cc(Br)c1)Nc1ccccc1Cl, the MIC (Staphylococcus aureus [3]) is reported as 25 µM (≈ 12.3 µg/mL).
